Results reported in ChEMBL document CHEMBL3994572, “Antiviral Triterpenes from the Twigs and Leaves of Lyonia ovalifolia” (J Nat Prod, 2016).

Legend:
[1] = Selectivity index, ratio of TC50 for African green monkey Vero cells to IC50 for Herpes simplex virus-1 F VR 733 infected in African green monkey Vero cells; assay type: toxicity; conditions: read-out: Selectivity Index
Method in brief: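 Vero cells (2.5 × 10^4/well) seeded 24 h, medium removed, infected with HSV-1 at 100 TCID50 for 2 h, then graded compound concentrations added until control CPE reached 4+. IC50 = minimal concentration inhibiting 50% CPE (Reed and Muench); triplicate, at least three separate experiments. […] SI = TC50/IC50.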

[2] = Selectivity index, ratio of TC50 for African green monkey Vero cells to IC50 for Coxsackievirus B3 infected in African green monkey Vero cells; assay type: toxicity; conditions: read-out: Selectivity Index
Method in brief: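 Vero monolayers infected with 100 TCID50 Coxsackie B3 virus, 2 h adsorption at 37 °C, PBS-washed, then held in MEM plus 2% FBS at 37 °C with graded compound concentrations. […] SI = TC50/IC50.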

Human alphaherpesvirus 1 = assay: Antiviral activity against Herpes simplex virus-1 F VR 733 infected in African green monkey Vero cells assessed as inhibition of virus-induced cytopathic effect; assay type: functional; conditions: Human alphaherpesvirus 1, Strain F ATCC VR 733, Vero
Method in brief: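 Vero cells (2.5 × 10^4/well) were seeded for 24 h, then the medium was removed. Cells were infected with HSV-1 at 100 TCID50 for 2 h, then given graded compound concentrations. Incubation continued until control CPE reached 4+. Runs were in triplicate, repeated at least three times. IC50 is the minimal concentration inhibiting 50% of CPE, by Reed and Muench.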

Coxsackievirus B3 = assay: Antiviral activity against Coxsackievirus B3 infected in African green monkey Vero cells assessed as inhibition of virus-induced cytopathic effect; assay type: functional; conditions: Enterovirus B
Method in brief: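 Vero monolayers were infected with Cox B3 at 100 TCID50 and allowed 2 h adsorption at 37 °C. They were then washed with PBS and kept at 37 °C in MEM with 2% FBS, with or without graded concentrations of test compounds. Read-out was CPE.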

[3] = Selectivity index, ratio of TC50 for MDCK cells to IC50 for Influenza A virus (A/95-359) infected in MDCK cells; assay type: toxicity, cell-based; conditions: dog, read-out: Selectivity Index
Method in brief: (§1)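 MDCK cells (2.5 × 10^4/well) seeded 24 h, PBS-washed, infected with influenza A/95-359 at 100 TCID50 for 2 h, then exposed to graded compound concentrations until control CPE reached 4+. IC50 = minimal concentration inhibiting 50% of CPE (Reed and Muench); triplicate, at least three separate experiments. […] SI = TC50/IC50.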

[4] = Cytotoxicity against African green monkey Vero cells assessed as growth inhibition after 48 hrs; assay type: cell-based; conditions: chlorocebus sabaeus, read-out: TC50
Method in brief: (§2)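 Vero or MDCK cells (2.5 × 10^4/well) were seeded for 24 h, then exposed to graded compound concentrations. After 48 h at 37 °C and 5% CO2, cytotoxicity was scored by CPE. TC50 was calculated by Reed and Muench analysis.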

[5] = Cytotoxicity against MDCK cells assessed as growth inhibition after 48 hrs; assay type: cell-based, Canis lupus familiaris; conditions: dog, read-out: TC50; method in brief: as §2
Influenza A virus = assay: Antiviral activity against Influenza A virus A/95-359 infected in MDCK cells assessed as inhibition of virus-induced cytopathic effect; assay type: functional, cell-based; conditions: A/95-359, MDCK; method in brief: as §1

SMILES	selectivity ratio [1]	selectivity ratio [2]	IC50 (Human alphaherpesvirus 1) [µM]	IC50 (Coxsackievirus B3) [µM]	selectivity ratio [3]	CC50 at 48 h [4] [µM]	CC50 at 48 h [5] [µM]	IC50 (Influenza A virus) [µM]
C[C@H](CC[C@H](O)C(C)(C)O)[C@H]1CC[C@@]2(C(=O)O)[C@@H]3CCC4=C(CC[C@@H](O)C4(C)C)C[C@H]3CC[C@]12C	5.2	10	11.1	4.8	4	48.1 to 57.7	19.3	4.8
C[C@H](CC[C@H](O)C(C)(C)O)[C@H]1CC[C@@]2(C(=O)O)C3=C(CC[C@]12C)[C@@]1(C)CC[C@@H](O)C(C)(C)[C@@H]1CC3	7.6	4	2.1	4.8	4.3	16 to 19.3	16	3.7
CC(=O)OC[C@H]1O[C@@H](O[C@@H]2CC[C@]3(C)C4=C(CC[C@H]3C2(C)C)[C@]2(C(=O)O)CC[C@H]([C@H](C)CC[C@H](O)C(C)(C)O)[C@@]2(C)CC4)[C@H](O)[C@@H](O)[C@@H]1O	3	1.7	6.4	11.1	1.7	19.3	19.3	11.1
